Test [1] concerns the target T1, Prostaglandin D2 receptor 2 (Homo sapiens, UniProt Q9Y5Y4).
T1 sequence (Q9Y5Y4 whole entry): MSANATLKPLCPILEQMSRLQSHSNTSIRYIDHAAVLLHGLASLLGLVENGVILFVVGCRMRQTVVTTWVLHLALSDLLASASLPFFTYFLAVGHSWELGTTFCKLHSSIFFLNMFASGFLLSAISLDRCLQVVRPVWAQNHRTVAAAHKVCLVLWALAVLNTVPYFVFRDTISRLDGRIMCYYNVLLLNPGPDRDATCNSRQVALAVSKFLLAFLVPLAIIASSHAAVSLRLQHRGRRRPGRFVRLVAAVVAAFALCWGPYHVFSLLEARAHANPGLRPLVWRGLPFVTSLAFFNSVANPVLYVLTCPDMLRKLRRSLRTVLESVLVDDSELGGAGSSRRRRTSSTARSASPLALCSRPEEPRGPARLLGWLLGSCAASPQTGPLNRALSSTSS
Description: Displacement of [3H]PGD2 from human CRTh2 receptor expressed in 293 cells by liquid scintillation counting in presence of 0.2 % HSA. It is filed as cell-based, HEK293. A digest of the protocol: (§1)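 Membranes from 293 cells stably expressing human DP₂ incubated with [³H]-PGD₂ and increasing compound concentrations. Membranes harvested and washed; bound [³H]-PGD₂ counted. IC₅₀ taken as concentration giving 50% inhibition of binding. Run without and with 0.2% human serum albumin. Values averaged from three experiments (five for the lead).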

The target in test [2] is T1, Prostaglandin D2 receptor 2. The test is described as follows: Displacement of [3H]PGD2 from human CRTh2 receptor expressed in 293 cells by liquid scintillation counting. In kind it is cell-based, HEK293. A digest of the protocol: as §1
A general note: Loss of bound radioactivity is the signal in a displacement assay; it reports binding, not function.

The IC50 is the midpoint of a concentration-inhibition curve. As for `CCN(Cc1cc(-c2ccc(F)cn2)ccc1-c1cc(CC(=O)O)ccc1OC)C(=O)C1CC1`, the IC50 in test [1] is 0.06 µM; in test [2], 0.009 µM.
Regarding `CCN(Cc1cc(-c2cnn(C)c2)ccc1-c1cc(CC(=O)O)ccc1OC)C(=O)C1CC1`, the values for the IC50 in test [1] and in test [2] were 0.037 µM and 0.027 µM, respectively.
Consider `CCN(Cc1cc(C(C)(C)O)ccc1-c1cc(CC(=O)O)ccc1OC)C(=O)OCc1ccccc1`, for which the values for the IC50 in test [1] and in test [2] were 0.024 µM and 0.012 µM, respectively.
The like results for `CCN(Cc1cc(F)ccc1-c1cc(CC(=O)O)ccc1OC)C(=O)OCc1ccccc1` were, in that order, 0.009 µM and 0.001 µM.
As for `CCN(Cc1cc(S(C)(=O)=O)ccc1-c1cc(CC(=O)O)ccc1OC)C(=O)OCc1ccccc1`, the IC50 in test [1] stood at 0.007 µM; in test [2] it was 0.005 µM.

Values taken from ChEMBL document CHEMBL1667769, “Sodium [2'-[(cyclopropanecarbonyl-ethyl-amino)-methyl]-4'-(6-ethoxy-pyridin-3-yl)-6-methoxy-biphenyl-3-yl]-acetate (AM432): a potent, selective prostaglandin D2 receptor antagonist” (Bioorg Med Chem Lett, 2011).
